Laboratory results published in article PMC9150438 (Methods in enzymology, 2022).

How the values were obtained:
MEK1-NL = MEK1-NL (Homo sapiens, UniProt Q02750); assay: NanoBRET tracer build-up; format: binding
In short: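 HEK293T cells at ~70% confluence were plated at 200,000 cells/mL and transfected with MEK1-NL alone, MEK1-NL plus mKSR1, or mKSR1-NL, then incubated at least 20 h at 37 °C. The Tram-bo tracer was titrated in each scenario to record BRET, giving an apparent EC50 and maximal BRET signal for each. These set the working tracer concentration above EC50.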

mKSR1:MEK1 complex = details: steady-state NanoBRET, 1 μM Tram-bo (Fig. 7A); ref Khan et al., 2020; cited from earlier work
BRAF = BRAF (Homo sapiens, UniProt P15056); assay: ATP-biotin probe labeling competition assay on isolated BRAF; format: binding; details: MEK, KSR1:MEK and KSR2:MEK labeled with 2.5 μM probe (Fig. 4E)
KRAS mutant cell lines = details: ref Khan et al., 2020; cited from earlier work
mKSR1-NL W781D = details: mKSR1 W781D interface mutant (Fig. 6F); ref Khan et al., 2020; cited from earlier work
SEC = target: the molecule itself; assay: SEC

Chain of MEK1-NL (Q02750 whole entry): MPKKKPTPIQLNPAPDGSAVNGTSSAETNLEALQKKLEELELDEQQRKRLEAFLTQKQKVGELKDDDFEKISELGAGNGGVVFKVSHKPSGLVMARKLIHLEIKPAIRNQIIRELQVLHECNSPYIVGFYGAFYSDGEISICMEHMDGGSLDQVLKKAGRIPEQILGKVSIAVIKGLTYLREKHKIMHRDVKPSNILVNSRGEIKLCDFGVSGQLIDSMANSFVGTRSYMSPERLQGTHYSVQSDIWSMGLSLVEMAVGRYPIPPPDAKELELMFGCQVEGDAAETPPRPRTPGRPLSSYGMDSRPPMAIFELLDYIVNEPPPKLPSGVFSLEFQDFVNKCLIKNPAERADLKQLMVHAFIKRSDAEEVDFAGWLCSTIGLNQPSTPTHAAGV
Chain of BRAF (P15056 457-717 limits assumed): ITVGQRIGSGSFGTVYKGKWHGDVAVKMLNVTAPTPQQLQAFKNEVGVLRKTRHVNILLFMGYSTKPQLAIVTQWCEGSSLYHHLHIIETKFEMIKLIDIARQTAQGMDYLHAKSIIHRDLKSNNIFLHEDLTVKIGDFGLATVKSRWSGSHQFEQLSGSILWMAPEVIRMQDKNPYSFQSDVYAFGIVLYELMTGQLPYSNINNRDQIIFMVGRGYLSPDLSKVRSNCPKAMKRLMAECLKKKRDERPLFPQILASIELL

Cc1c(=O)n(C)c(Nc2ccc(I)cc2F)c2c(=O)n(C3CC3)c(=O)n(-c3cccc(NC(=O)CCOCCOCCNC(=O)CCc4ccc5n4[B-](F)(F)[N+]4=C(c6ccc[nH]6)C=CC4=C5)c3)c12 [Tram-bo]
fold difference of Tram-bo EC50, MEK1-NL vs the two MEK1–mKSR1 complex scenarios (MEK1-NL; MEK1-NL vs mKSR1-NL and MEK1-NL coexpressed with mKSR1 (Fig. 6C)): ~ 20 times | apparent EC50 of Tram-bo (MEK1-NL; NanoBRET build-up curves (Fig. 6C)): in the nanomolar range

O=C(c1ccc(F)c(F)c1Nc1ccc(I)cc1F)N1CC(O)([C@@H]2CCCCN2)C1 [cobimetinib]
apparent IC50 on free MEK1 compared with the mKSR1:MEK1 complex (mKSR1:MEK1 complex): more potent binding to the complex

CC(C)(C)c1nc(-c2cccc(NS(=O)(=O)c3c(F)cccc3F)c2F)c(-c2ccnc(N)n2)s1 [dabrafenib]
inhibitor specificity in ATP-biotin competition assay (BRAF): BRAF-specific inhibition

CNS(=O)(=O)Nc1cccc(-n2c(=O)n(C3CC3)c(=O)c3c(Nc4ccc(I)cc4F)n(C)c(=O)c(C)c32)c1 [trametiglue]
potency of growth inhibition relative to trametinib and other MEKi including CH5126766 (KRAS mutant cell lines): markedly enhanced

CC(=O)Nc1cccc(-n2c(=O)n(C3CC3)c(=O)c3c(Nc4ccc(I)cc4F)n(C)c(=O)c(C)c32)c1 [trametinib]
dose-response in KSR-NL assay with W781D mutant (mKSR1-NL W781D): loss of a Trametinib dose-response

B1: KSR1 pseudokinase domain [residues 591–899] (domain or fragment, human, UniProt Q8IVT5 591-899, looked up)
chain: PISRKASQTSVYLQEWDIPFEQVELGEPIGQGRWGRVHRGRWHGEVAIRLLEMDGHNQDHLKLFKKEVMNYRQTRHENVVLFMGACMNPPHLAIITSFCKGRTLHSFVRDPKTSLDINKTRQIAQEIIKGMGYLHAKGIVHKDLKSKNVFYDNGKVVITDFGLFGISGVVREGRRENQLKLSHDWLCYLAPEIVREMTPGKDEDQLPFSKAADVYAFGTVWYELQARDWPLKNQAAEASIWQIGSGEGMKRVLTSVSLGKEVSEILSACWAFDLQERPSFSLLMDMLEKLPKLNRRLSHPGHFWKSADI
binding result (SEC): binds
